An excerpt weighted towards active compounds, which were near 3.1% of everything screened.
miR-122 sensor: miR-122 Renilla sensor signal increase in Huh7, primary screen, miR-122 inhibitor project, cell-based, single point, plate reader. Huh7 miR-122 Renilla luciferase sensor, 48 h; neutral wells = 0, positive control = 100. activation (reporter increase), % at 12.5 µM. 340,000 compounds, 0.3% hits. AID 602342, 2012;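 active = mean replicate activation score at least 90 and every replicate individually at or above 90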;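 also: higher luciferase means less miR-122 activity so hits act as miR-122 inhibitors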
Cneo AK release: Cryptococcus neoformans cell lysis inducers, primary screen, AK release luminescence, single concentration. C. neoformans lysis, adenylate kinase release luminescence, 4 h; normalised: neutral wells 0, clomiphene wells 100. lysis activity, % at 15 µM. 360,000 compounds, 0.2% hits. AID 651654, 2012;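 active = mean lysis activity across replicates of at least 80%, whatever share of replicates individually reach that level; inactive = mean lysis activity below 80%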
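Material: C. neoformans cells; Schedule: 4 h static compound exposure, 37 °C, read 1 h post-reagent; Measured by: adenylate kinase release luminescence; Read-out: signal increase indicating cell lysis; Controls: Clomiphene as positive lysis control.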
Ecoli rRNA inh: reduced GFP signal of wild-type E. coli, primary screen, bacterial rRNA inhibitor project, GFP/RFP fluorescence, OD600, single point. E. coli WT GFP vs humanized-ribosome RFP mutants, 24 h; stronger effect = lower value; DMSO median 0, no signal -100. GFP signal change (wild-type ribosome), % (test concentration not listed). 350,000 compounds, 1.6% hits. AID 720706, 2013;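 active = significant combined selectivity score with lowered wild-type GFP, culture density cut under 30%, mutant RFP and density less affected; inactive = any of these conditions unmet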
E-sel inducer: E-selectin induction in HUVECs, primary screen, imaging, HUVEC, immunofluorescence imaging, single point. normalized: neutral wells 0, TNF-alpha wells 100. P16581. activation, % at 7.58 µM. 260,000 compounds, 0.37% hits;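 active = mean E-selectin-positive cell signal at least 10% of the positive control, reached in at least 60% of replicates, without over 20% cell loss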
Target sequence (P16581 whole entry, looked up): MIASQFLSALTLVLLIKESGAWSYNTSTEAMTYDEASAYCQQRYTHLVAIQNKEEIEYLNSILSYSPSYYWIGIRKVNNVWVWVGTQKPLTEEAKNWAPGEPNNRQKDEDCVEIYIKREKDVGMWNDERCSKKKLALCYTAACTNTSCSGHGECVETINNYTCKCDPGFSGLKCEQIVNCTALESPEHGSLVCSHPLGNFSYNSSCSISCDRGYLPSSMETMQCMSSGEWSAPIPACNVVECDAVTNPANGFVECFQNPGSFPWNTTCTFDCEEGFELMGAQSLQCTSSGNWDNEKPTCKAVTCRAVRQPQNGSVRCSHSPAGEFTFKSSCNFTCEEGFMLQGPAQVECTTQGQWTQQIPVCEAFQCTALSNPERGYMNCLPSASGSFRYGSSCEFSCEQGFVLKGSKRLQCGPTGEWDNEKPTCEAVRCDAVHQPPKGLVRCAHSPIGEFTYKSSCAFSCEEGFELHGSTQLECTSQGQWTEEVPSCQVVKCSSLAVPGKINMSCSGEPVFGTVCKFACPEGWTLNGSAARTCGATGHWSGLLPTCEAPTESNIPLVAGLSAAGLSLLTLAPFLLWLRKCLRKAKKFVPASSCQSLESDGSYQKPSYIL
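Read-out: % PE-positive cells | Test system: HUVEC | Doses: One compound dose added by pin transfer | Buffer or medium: EGM-2 over gelatin coat | Signal: Immunofluorescence imaging | Benchmarks: TNF-alpha, DMSO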
DENV2 CPE rescue: inhibitors of DENV2 cytopathic effect, primary screen, cell-based, plate reader, single concentration; 350,000 compounds, 1.7% hits; CPE inhibition, % at 9.99 µM; DENV2-infected cells, cytopathic effect rescue; AID 651640, 2012; in the data active = CPE inhibition above about 20%, passing the limit was not always enough; tested in BHK-21 cells
Each line names hits and unclear results; the compound was inactive in the other large screens; ! = a repeat was not active; [ ] = another dose, or the depositor's remark.

COc1cc(C2C3=C(CC(C)(C)CC3=O)NC3=C2C(=O)c2ccccc23)ccc1O (centres undefined)	Ecoli rRNA inh -31.2 (no result: DENV2 CPE rescue)
CCOC(=O)Nc1ccc(Oc2ccccc2)cc1	none (no result: Ecoli rRNA inh, E-sel inducer, DENV2 CPE rescue)
COc1ccc(Br)cc1CN1CCC(N2CCCC2)CC1	DENV2 CPE rescue 25.3
COc1cccc(NC(=O)N(C)C[C@H]2Oc3cc(-c4ccccc4F)ccc3S(=O)(=O)N([C@@H](C)CO)C[C@H]2C)c1	none (no result: E-sel inducer)
O=C(Nc1ccc2c(c1)OCCO2)c1cccc(C(=O)Nc2ccc3c(c2)OCCO3)c1	DENV2 CPE rescue 26.0 (no result: miR-122 sensor, E-sel inducer)
C[C@@H]1CN([C@@H](C)CO)C(=O)Cc2cc(NC(=O)Nc3ccccc3)ccc2O[C@H]1CN(C)Cc1ccc(Cl)c(Cl)c1	DENV2 CPE rescue 38
CCOc1ccc(NC(=O)CN(C)C(=O)c2sc3ccccc3c2Cl)cc1OCC	Ecoli rRNA inh -29
CCCCc1ccc(Nc2nc(CCC)cc(=O)[nH]2)cc1	none (no result: Ecoli rRNA inh, E-sel inducer, DENV2 CPE rescue)
Cc1ccc(S(=O)(=O)Nc2ccc3c(c2)C(=O)N([C@@H](C)CO)C[C@@H](C)[C@@H](CN(C)S(=O)(=O)c2ccc(C)cc2)OCCCC[C@H](C)O3)cc1	none
C[C@@H]1CN([C@H](C)CO)C(=O)Cc2cc(NS(=O)(=O)c3ccc(Cl)cc3)ccc2O[C@@H]1CN(C)C(=O)Nc1ccccc1	DENV2 CPE rescue 27
CC1(C)C[C@H]2C3=CCC4[C@@]5(C)CC[C@H](O)[C@](C)(CO)C5CC[C@@]4(C)[C@]3(C)C[C@H]3O[C@@H]1[C@H](O)[C@]32CO (some centres undefined)	DENV2 CPE rescue 41 (no result: miR-122 sensor)
C[C@@H]1CN([C@@H](C)CO)C(=O)c2cc(NS(=O)(=O)c3cccs3)ccc2O[C@H]1CN(C)C(=O)Nc1ccc2c(c1)OCO2	E-sel inducer 284
N#Cc1c(-c2ccccc2)nc(SCC(=O)N(c2ccccc2)c2ccccc2)[nH]c1=O	Ecoli rRNA inh -49.3
C/C=C/c1ccc([C@H]2[C@@H](CO)N(C(=O)CC)C23CN(C(=O)c2ccccc2)C3)cc1	DENV2 CPE rescue 29 (no result: miR-122 sensor, Cneo AK release)
Cc1ccc(NC(=O)CSC(C)C(=O)OCC(=O)N2CCN(C(=O)c3ccco3)CC2)cc1 (centres undefined)	DENV2 CPE rescue 85.9 (no result: E-sel inducer)
O=C(O)c1ccc(Cl)cc1NC(=O)C1CCN(S(=O)(=O)c2cccs2)CC1	Ecoli rRNA inh -17.7
C[C@@H]1CN([C@@H](C)CO)C(=O)c2cccc(NC(=O)C3CCCCC3)c2O[C@H]1CN(C)C(=O)Nc1ccc(F)cc1	none
C[C@@H]1CCCCO[C@@H](CN(C)C(=O)Nc2cccc3ccccc23)[C@H](C)CN([C@H](C)CO)C(=O)c2cc(NC(=O)Nc3ccc(C(F)(F)F)cc3)ccc2O1	none
C[C@H](CO)N1C[C@H](C)[C@@H](CN(C)Cc2ccc(Cl)c(Cl)c2)Oc2ccc(NC(=O)Cn3cnnn3)cc2C1=O	DENV2 CPE rescue inconclusive
O=C(C1=C[C@H](c2ccc3c(c2)OCO3)C[C@H](OCc2ccc(CO)cc2)O1)N1CCN(Cc2ccc3c(c2)OCO3)CC1	DENV2 CPE rescue 59!
O=C(NC[C@@H]1CC[C@@H]2[C@@H](CN2Cc2cc(-c3ccccc3)on2)O1)c1ccc2c(c1)OCO2	none (no result: miR-122 sensor, Cneo AK release, Ecoli rRNA inh, E-sel inducer)
COc1cccc(-c2ccc([C@H]3[C@H](CO)N4C(=O)CN(C(=O)C5CC5)C[C@@H]34)cc2)c1	DENV2 CPE rescue 29 (no result: miR-122 sensor, Cneo AK release)
CCNC(=O)[C@H]1[C@H](CO)[C@H]2Cn3c(ccc(/C=C/c4ccccc4)c3=O)[C@@H]1N2	none
CN(Cc1ccccc1)S(=O)(=O)c1ccc(NC(=S)NC(=O)C(C)(C)C)cc1	none (no result: E-sel inducer)
COCC(=O)N1CC2(CN[C@H](CO)c3c2c2ccc(OC)cc2n3C)C1	none (no result: miR-122 sensor, Cneo AK release)
